According to ChEMBL document CHEMBL2429732, “Aminopyrazole-Phenylalanine Based GPR142 Agonists: Discovery of Tool Compound and in Vivo Efficacy Studies” (ACS Med Chem Lett, 2013):
Each block holds one compound with its values, some of them ahead of it. Activity calls are given as the source filed them. The rule behind the calls is not given here.

Tests used:
[1] = Permeability across human Caco2 cells; assay type: ADME, cell-based; details: Caco-2, read-out: permeability
[2] = test system: Mus musculus; assay: Antidiabetic activity in mouse bearing human islets assessed as reduction of plasma glucose AUC at 10 mg/kg, sc administered 15 mins before glucose challenge measured up to 90 mins; set-up: scale not given: the % may be the effect or the level left; details: route subcutaneous
[3] = Agonist activity at cynomolgus monkey GPR142; set-up: species or system Macaca fascicularis
Method in brief: (§1)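 HEK293 cells, plated at 25 000/well, were transiently transfected with 100 ng receptor plasmid per well. They were labelled overnight with 1.0 μCi/mL tritiated inositol in inositol-free DMEM/10% dialyzed FCS. Cells were then exposed to graded compound levels in HBSS/0.01% BSA with 10 mM LiCl for 1 h at 37 °C. Cells were lysed in cold 20 mM formic acid (5 h, 4 °C), and IP was captured on yttrium silicate SPA beads and read by scintillation counting. EC50 is the mean of three runs.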

[4] = Oral bioavailability in rat at 2 mg/kg; assay type: ADME, organism-based; details: in vivo
Method in brief: (§2)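 Oral dosing used the ethyl ester prodrug. All pharmacokinetic calculations were based on the parent free acid in plasma.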

[5] = biological target: Cytochrome P450 2D6 (Homo sapiens, UniProt P10635); assay: Inhibition of CYP2D6 (unknown origin); assay type: ADME
Cytochrome P450 2D6, sequence (P10635 whole entry): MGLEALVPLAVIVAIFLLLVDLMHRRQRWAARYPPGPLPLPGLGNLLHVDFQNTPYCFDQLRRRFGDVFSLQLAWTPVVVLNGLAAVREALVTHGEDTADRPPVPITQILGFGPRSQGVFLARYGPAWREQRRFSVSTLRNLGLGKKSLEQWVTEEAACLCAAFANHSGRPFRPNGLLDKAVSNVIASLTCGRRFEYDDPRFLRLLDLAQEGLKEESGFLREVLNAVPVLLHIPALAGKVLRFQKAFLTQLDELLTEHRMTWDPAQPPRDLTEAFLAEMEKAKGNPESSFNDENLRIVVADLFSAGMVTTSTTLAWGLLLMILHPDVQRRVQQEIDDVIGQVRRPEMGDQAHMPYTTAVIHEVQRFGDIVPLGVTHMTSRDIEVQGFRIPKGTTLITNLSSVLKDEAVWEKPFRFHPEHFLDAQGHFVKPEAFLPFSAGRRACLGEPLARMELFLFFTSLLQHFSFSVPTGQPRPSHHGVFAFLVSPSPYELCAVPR

[6] = Clearance in cynomolgus monkey at 0.5 mg/kg, iv; assay type: ADME, organism-based, Macaca fascicularis; set-up: dose 0.5 mg/kg, route intravenous; details: in vivo
[7] = Tmax in cynomolgus monkey at 2 mg/kg, sc; assay type: ADME, organism-based, Macaca fascicularis; set-up: dose 2 mg/kg, route subcutaneous; details: in vivo
[8] = Cmax in rat at 2 mg/kg, sc; assay type: ADME, organism-based; set-up: dose 2 mg/kg, route subcutaneous; details: in vivo
[9] = biological target: Cytochrome P450 3A4 (Homo sapiens, UniProt P08684); assay: Inhibition of CYP3A4 (unknown origin); assay type: ADME
Cytochrome P450 3A4, sequence (P08684 whole entry): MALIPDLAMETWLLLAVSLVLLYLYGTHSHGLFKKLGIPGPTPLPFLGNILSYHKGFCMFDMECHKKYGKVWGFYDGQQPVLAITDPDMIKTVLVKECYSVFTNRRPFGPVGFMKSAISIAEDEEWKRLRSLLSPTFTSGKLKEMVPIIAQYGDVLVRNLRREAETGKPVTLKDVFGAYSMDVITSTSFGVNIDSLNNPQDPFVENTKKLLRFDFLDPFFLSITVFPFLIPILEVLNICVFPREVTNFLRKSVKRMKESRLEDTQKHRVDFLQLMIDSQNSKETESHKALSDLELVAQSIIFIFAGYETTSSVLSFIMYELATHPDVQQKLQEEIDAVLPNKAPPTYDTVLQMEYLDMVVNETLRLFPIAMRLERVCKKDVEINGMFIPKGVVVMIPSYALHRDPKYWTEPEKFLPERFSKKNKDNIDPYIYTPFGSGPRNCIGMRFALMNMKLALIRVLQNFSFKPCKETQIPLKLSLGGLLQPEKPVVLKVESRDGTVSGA

[10] = biological target: T1, Probable G-protein coupled receptor 142 (Mus musculus, UniProt Q7TQN9); assay: Agonist activity at mouse GPR142; method in brief: as §1
T1 sequence (Q7TQN9 whole entry): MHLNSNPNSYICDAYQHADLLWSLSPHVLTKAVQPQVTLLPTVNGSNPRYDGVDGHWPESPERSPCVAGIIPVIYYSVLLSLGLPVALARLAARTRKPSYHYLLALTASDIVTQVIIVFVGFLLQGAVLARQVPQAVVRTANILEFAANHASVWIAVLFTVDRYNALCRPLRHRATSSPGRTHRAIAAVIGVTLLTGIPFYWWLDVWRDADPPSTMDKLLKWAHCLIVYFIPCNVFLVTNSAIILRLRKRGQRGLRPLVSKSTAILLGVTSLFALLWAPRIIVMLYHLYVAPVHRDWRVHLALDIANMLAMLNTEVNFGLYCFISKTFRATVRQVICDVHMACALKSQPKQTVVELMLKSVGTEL

[11] = Cmax in cynomolgus monkey at 2 mg/kg, sc; assay type: ADME, organism-based, Macaca fascicularis; set-up: dose 2 mg/kg, route subcutaneous; details: in vivo
[12] = Tmax in cynomolgus monkey at 10 mg/kg, po; assay type: ADME, organism-based, Macaca fascicularis; set-up: dose 10 mg/kg, route oral; details: in vivo; method in brief: as §2
[13] = Fraction unbound in human plasma; assay type: ADME, cell-free
[14] = Cmax in cynomolgus monkey at 10 mg/kg, po; assay type: ADME, organism-based, Macaca fascicularis; set-up: dose 10 mg/kg, route oral; details: in vivo; method in brief: as §2
[15] = biological target: T2, Nuclear receptor subfamily 1 group I member 2 (Homo sapiens, UniProt O75469); assay: Induction of human PXR activity
T2 sequence (O75469 whole entry): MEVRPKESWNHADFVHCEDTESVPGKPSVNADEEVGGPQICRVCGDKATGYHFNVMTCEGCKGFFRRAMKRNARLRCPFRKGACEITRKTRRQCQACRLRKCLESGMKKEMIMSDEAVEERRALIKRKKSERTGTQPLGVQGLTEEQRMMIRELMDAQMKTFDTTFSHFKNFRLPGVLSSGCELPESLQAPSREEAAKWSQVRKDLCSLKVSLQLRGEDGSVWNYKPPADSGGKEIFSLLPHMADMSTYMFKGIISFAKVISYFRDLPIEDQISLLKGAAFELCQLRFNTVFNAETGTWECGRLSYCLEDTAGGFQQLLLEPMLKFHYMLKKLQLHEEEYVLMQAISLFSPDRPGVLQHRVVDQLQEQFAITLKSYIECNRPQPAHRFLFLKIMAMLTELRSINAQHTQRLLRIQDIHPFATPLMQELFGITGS

[16] = test system: Mus musculus; assay: Antidiabetic activity in wild type mouse assessed as reduction of plasma glucose AUC at 10 mg/kg, sc administered 15 mins before glucose challenge measured up to 90 mins; set-up: scale not given: the % may be the effect or the level left; details: route subcutaneous
[17] = Volume of distribution at steady state in cynomolgus monkey at 0.5 mg/kg, iv; assay type: ADME, organism-based, Macaca fascicularis; set-up: dose 0.5 mg/kg, route intravenous; details: in vivo, read-out: Vdss
[18] = Metabolic stability in human liver microsomes assessed as compound remaining at 1 uM after 30 mins; assay type: ADME, Microsome; details: read-out: Stability
Method in brief: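 Compound at 1.0 μM was incubated for 30 min in human liver microsomes; percentage of intact compound remaining was determined.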

[19] = Tmax in rat at 2 mg/kg, sc; assay type: ADME, organism-based; set-up: dose 2 mg/kg, route subcutaneous; details: in vivo
[20] = biological target: Voltage-gated inwardly rectifying potassium channel KCNH2 (Homo sapiens, UniProt Q12809); assay: Inhibition of human ERG by patch clamp assay
Voltage-gated inwardly rectifying potassium channel KCNH2, sequence (Q12809 whole entry): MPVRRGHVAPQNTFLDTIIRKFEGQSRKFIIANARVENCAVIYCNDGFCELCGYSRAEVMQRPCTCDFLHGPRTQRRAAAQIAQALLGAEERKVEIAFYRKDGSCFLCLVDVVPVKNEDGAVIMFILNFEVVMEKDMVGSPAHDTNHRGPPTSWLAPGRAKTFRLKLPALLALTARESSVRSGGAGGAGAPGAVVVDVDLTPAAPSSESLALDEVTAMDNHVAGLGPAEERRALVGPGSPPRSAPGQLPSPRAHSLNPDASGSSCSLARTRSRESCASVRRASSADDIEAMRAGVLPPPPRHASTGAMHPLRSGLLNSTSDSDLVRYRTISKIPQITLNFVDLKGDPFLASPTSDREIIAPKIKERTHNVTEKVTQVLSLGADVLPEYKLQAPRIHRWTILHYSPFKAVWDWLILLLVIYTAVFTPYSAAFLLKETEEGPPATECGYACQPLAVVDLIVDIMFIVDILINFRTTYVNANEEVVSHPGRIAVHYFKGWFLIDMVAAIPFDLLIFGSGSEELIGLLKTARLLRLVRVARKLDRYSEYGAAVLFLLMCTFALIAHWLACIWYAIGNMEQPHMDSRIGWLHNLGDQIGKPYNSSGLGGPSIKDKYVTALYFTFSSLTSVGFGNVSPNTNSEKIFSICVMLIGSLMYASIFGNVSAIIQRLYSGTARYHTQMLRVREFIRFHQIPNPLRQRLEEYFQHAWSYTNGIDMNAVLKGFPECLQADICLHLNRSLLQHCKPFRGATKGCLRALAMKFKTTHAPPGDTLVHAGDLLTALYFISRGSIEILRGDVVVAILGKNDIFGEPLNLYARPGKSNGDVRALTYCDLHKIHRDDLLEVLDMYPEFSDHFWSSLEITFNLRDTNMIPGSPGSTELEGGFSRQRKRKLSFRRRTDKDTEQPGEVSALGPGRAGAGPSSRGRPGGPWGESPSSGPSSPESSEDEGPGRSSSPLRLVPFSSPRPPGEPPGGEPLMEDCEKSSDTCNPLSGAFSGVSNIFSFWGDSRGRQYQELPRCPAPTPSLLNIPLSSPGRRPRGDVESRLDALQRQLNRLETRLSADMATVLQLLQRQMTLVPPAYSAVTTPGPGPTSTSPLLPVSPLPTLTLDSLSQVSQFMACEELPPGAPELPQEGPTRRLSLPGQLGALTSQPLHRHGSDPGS

[21] = Cmax in rat at 2 mg/kg, po; assay type: ADME, organism-based; set-up: dose 2 mg/kg, route oral; details: in vivo; method in brief: as §2
[22] = Bioavailability in rat at 2 mg/kg, sc; assay type: ADME, organism-based; details: in vivo
[23] = organism: Macaca fascicularis; assay: Agonist activity at cynomolgus monkey GPR142 relative to tryptophan
Method in brief: (§3)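 Inositol phosphate accumulation in HEK293 cells transfected with mouse or cynomolgus monkey receptor plasmid, tritiated inositol labelling, compounds in HBSS/0.01% BSA plus 10 mM LiCl, 37 °C for 1 h, SPA scintillation read-out; maximal efficacy expressed relative to tryptophan response.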

[24] = Half life in cynomolgus monkey at 0.5 mg/kg, iv; assay type: ADME, organism-based, Macaca fascicularis; set-up: dose 0.5 mg/kg, route intravenous; details: in vivo
[25] = Fraction unbound in rat plasma; assay type: ADME, cell-free
[26] = biological target: T3, Probable G-protein coupled receptor 142 (Mus musculus) (UniProt Q7TQN9); assay: Ex vivo agonist activity at GPR142 in wild type mouse islets assessed as stimulation of insulin secretion at 3 to 10 uM by ELISA in presence of glucose
T3 sequence (whole entry): T1 sequence (Q7TQN9 whole entry)
Method in brief: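 Islets from wild-type and GPR142 knockout mice incubated with compound at 3.0 and 10.0 μM in presence of 16.7 mM glucose; insulin secretion measured.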

[27] = Oral bioavailability in cynomolgus monkey at 10 mg/kg; assay type: ADME, organism-based, Macaca fascicularis; details: in vivo; method in brief: as §2
[28] = biological target: T3, Probable G-protein coupled receptor 142 (Mus musculus); assay: Agonist activity at mouse GPR142 relative to tryptophan; method in brief: as §3
[29] = Fraction unbound in cynomolgus monkey plasma; assay type: ADME, cell-free, Macaca fascicularis
[30] = Clearance in rat at 0.5 mg/kg, iv; assay type: ADME, organism-based; set-up: dose 0.5 mg/kg, route intravenous; details: in vivo
[31] = biological target: T4, Probable G-protein coupled receptor 142 (Homo sapiens, UniProt Q7Z601); assay: Agonist activity at human GPR142 expressed in HEK293 cells assessed as inositol phosphate accumulation using [3H]-inositol after 1 hr by scintillation counting; assay type: functional, cell-based
T4 sequence (Q7Z601 whole entry): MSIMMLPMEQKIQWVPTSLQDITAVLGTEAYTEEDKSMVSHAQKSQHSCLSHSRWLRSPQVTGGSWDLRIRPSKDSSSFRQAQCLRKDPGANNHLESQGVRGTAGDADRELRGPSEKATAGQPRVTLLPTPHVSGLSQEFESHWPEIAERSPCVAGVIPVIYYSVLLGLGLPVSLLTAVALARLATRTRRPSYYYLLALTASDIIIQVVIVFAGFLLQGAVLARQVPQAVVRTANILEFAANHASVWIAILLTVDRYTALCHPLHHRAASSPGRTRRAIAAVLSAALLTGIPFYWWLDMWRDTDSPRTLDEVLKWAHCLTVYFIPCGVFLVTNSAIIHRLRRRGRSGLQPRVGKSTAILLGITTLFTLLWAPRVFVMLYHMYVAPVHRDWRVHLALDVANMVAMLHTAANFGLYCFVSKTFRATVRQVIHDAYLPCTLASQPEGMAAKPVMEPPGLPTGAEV

[32] = Tmax in rat at 2 mg/kg, po; assay type: ADME, organism-based; set-up: dose 2 mg/kg, route oral; details: in vivo; method in brief: as §2
[33] = Metabolic stability in rat liver microsomes assessed as compound remaining at 1 uM after 30 mins; assay type: ADME, Microsome; details: read-out: Stability
[34] = organism: Mus musculus; assay: Induction of insulin secretion in GPR142-deficient mouse islets at 3 to 10 uM by ELISA in presence of glucose; assay type: functional
Method in brief: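 Islets isolated from wild-type and GPR142 knockout mice were incubated with test agent at 3.0 and 10.0 μM in the presence of 16.7 mM glucose, and insulin secretion was measured.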

[35] = Half life in rat at 0.5 mg/kg, iv; assay type: ADME, organism-based; set-up: dose 0.5 mg/kg, route intravenous; details: in vivo
[36] = Bioavailability in cynomolgus monkey at 2 mg/kg, sc; assay type: ADME, organism-based, Macaca fascicularis; details: in vivo
[37] = Volume of distribution at steady state in rat at 0.5 mg/kg, iv; assay type: ADME, organism-based; set-up: dose 0.5 mg/kg, route intravenous; details: in vivo, read-out: Vdss
[38] = test system: Mus musculus; assay: Antidiabetic activity in B6 mouse assessed as reduction of plasma glucose AUC at 10 mg/kg, po administered 30 mins before glucose challenge measured up to 120 mins; assay type: functional, organism-based; set-up: dose 10 mg/kg
Method in brief: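 B6 mice were fasted overnight. Prodrug was given orally at 0.3, 1.0, 3.0, 10.0 or 30.0 mg/kg 30 min before an oral glucose challenge at t = 0; sitagliptin 10.0 mg/kg po served as positive control. Blood glucose was measured by glucometer at −30, 0, 20, 40, 60, 90 and 120 min. Delta AUC was taken against the −30 min baseline. n = 8 control, n = 4 per dose; 1-way ANOVA.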

Papp [1]: 0.9 ×10⁻⁶ cm/s
EC50 [3]: 79 nM
bioavailability [4]: 3%
IC50 [5]: > 30 µM
clearance [6]: 7.33 mL/min/kg
Tmax [7]: 30 min
Cmax [8]: 7.5 µM
IC50 [9]: > 30 µM
EC50 [10]: 31 nM
Cmax [11]: 6.3 µM
Tmax [12]: 4 h
fraction unbound [13]: 0.16
Cmax [14]: 400 nM
Activity [15]: Not Active
Vd [17]: 0.33 L/kg
remaining at 0.5 h, 1 µM [18]: > 90%
Tmax [19]: 22.8 min
Cmax [21]: 170 nM
bioavailability [22]: 81%
Emax [23]: 79%
half-life [24]: 138 min
fraction unbound [25]: 0.01
Activity [26]: Active
bioavailability [27]: 6%
Emax [28]: 73%
fraction unbound [29]: 0.1
clearance [30]: 2.5 mL/min/kg
EC50 [31]: 52 nM
Tmax [32]: 49.8 min
remaining at 0.5 h, 1 µM [33]: > 90%
half-life [35]: 246 min
bioavailability [36]: 100%
Vd [37]: 0.29 L/kg
Compound: Cn1nc(-c2ccncc2)cc1NC(=O)[C@H](Cc1ccccc1)NCC(=O)O
Activity [2]: -28%
Activity [16]: -25%
IC50 [20]: > 30 µM
Activity [34]: inactive

Compound: N[C@@H](CC(=O)N1CCn2c(nnc2C(F)(F)F)C1)Cc1cc(F)c(F)cc1F [SITAGLIPTIN]
Activity [2]: -29%
Activity [38]: Active
Activity [16]: -29%
